In ChEMBL document CHEMBL5390224, “Design, synthesis, and biological evaluation of a novel series of 1,2,4-oxadiazole inhibitors of SLACK potassium channels: Identification of in vitro tool VU0935685” (Bioorg Med Chem, 2023):
Activity calls are given as the source filed them. The calls are words filed in the database; no cut-off is given here.

Experiments:
[1] = system: HEK293; assay: Inhibition of wild-type human SLACK expressed in HEK293 cells assessed as efficacy at 30 uM by thallium flux assay relative to control; format: cell-based
In short: (§1)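 Stable monoclonal HEK293 lines (WT or A934T SLACK) plated 20,000 cells/well; loaded 1 h at room temperature with Thallo-AM dye, 1.25 mM probenecid, masking dye, 0.3% Pluronic F-127 in buffer with 2.7 mM RbCl, pH 7.3. Compound preincubated 120 s, then Tl2SO4 stimulus (2.5 mM); fluorescence read 120 s. Concentration–response 1.5 nM–30 μM in half-log steps, ≥3 replicate wells.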

[2] = Inhibition of human SLACK A934T mutant expressed in HEK293 cells by thallium flux assay; format: cell-based; in short: as §1
[3] = system: HEK293; assay: Inhibition of human SLACK A934T mutant expressed in HEK293 cells assessed as efficacy at 30 uM by thallium flux assay relative to control; format: cell-based; in short: as §1
[4] = molecular target: T1, Potassium channel subfamily T member 2 (Homo sapiens, UniProt Q6UVM3); assay: Inhibition of SLICK (unknown origin) expressed in HEK293 cells by thallium flux assay; format: cell-based
T1 sequence (Q6UVM3 whole entry): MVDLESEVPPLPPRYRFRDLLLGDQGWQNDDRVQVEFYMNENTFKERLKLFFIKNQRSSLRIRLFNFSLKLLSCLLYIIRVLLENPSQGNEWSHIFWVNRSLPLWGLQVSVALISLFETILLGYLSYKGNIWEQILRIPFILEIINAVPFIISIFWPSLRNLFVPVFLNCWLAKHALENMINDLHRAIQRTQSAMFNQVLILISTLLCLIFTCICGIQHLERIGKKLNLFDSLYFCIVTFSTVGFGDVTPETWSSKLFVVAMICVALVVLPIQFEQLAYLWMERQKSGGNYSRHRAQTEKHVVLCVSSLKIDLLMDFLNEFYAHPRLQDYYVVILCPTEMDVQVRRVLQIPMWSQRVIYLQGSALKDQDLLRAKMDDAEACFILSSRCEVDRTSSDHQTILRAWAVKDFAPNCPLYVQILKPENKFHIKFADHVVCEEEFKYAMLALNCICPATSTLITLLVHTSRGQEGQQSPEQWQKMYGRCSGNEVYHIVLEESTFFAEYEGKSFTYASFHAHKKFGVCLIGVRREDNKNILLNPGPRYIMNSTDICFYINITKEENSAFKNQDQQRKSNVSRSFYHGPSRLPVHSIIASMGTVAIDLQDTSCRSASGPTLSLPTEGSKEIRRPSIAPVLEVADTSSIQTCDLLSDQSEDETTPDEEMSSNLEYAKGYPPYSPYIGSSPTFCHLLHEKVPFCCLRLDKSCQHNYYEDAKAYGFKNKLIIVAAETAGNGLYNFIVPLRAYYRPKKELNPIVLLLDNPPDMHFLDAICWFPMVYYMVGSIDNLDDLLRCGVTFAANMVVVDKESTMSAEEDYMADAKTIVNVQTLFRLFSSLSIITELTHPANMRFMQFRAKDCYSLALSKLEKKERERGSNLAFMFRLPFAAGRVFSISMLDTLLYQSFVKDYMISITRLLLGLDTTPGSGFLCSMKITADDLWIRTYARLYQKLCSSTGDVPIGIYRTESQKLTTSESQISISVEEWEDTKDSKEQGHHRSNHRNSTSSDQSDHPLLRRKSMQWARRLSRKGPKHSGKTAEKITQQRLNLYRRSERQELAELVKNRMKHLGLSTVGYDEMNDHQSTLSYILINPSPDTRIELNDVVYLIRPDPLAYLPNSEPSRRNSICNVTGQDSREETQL

[5] = molecular target: T2, Potassium channel subfamily T member 2 (Homo sapiens) (UniProt Q6UVM3); assay: Inhibition of SLICK (unknown origin) expressed in HEK293 cells assessed as efficacy at 30 uM by thallium flux assay relative to control; format: cell-based
T2 sequence (whole entry): T1 sequence (Q6UVM3 whole entry)

[6] = molecular target: Calcium-activated potassium channel subunit alpha-1 (Homo sapiens) (UniProt Q12791); assay: Inhibition of Maxi-K (unknown origin) expressed in HEK293 cells by thallium flux assay; format: cell-based
Sequence of Calcium-activated potassium channel subunit alpha-1 (Homo sapiens) (Q12791 whole entry): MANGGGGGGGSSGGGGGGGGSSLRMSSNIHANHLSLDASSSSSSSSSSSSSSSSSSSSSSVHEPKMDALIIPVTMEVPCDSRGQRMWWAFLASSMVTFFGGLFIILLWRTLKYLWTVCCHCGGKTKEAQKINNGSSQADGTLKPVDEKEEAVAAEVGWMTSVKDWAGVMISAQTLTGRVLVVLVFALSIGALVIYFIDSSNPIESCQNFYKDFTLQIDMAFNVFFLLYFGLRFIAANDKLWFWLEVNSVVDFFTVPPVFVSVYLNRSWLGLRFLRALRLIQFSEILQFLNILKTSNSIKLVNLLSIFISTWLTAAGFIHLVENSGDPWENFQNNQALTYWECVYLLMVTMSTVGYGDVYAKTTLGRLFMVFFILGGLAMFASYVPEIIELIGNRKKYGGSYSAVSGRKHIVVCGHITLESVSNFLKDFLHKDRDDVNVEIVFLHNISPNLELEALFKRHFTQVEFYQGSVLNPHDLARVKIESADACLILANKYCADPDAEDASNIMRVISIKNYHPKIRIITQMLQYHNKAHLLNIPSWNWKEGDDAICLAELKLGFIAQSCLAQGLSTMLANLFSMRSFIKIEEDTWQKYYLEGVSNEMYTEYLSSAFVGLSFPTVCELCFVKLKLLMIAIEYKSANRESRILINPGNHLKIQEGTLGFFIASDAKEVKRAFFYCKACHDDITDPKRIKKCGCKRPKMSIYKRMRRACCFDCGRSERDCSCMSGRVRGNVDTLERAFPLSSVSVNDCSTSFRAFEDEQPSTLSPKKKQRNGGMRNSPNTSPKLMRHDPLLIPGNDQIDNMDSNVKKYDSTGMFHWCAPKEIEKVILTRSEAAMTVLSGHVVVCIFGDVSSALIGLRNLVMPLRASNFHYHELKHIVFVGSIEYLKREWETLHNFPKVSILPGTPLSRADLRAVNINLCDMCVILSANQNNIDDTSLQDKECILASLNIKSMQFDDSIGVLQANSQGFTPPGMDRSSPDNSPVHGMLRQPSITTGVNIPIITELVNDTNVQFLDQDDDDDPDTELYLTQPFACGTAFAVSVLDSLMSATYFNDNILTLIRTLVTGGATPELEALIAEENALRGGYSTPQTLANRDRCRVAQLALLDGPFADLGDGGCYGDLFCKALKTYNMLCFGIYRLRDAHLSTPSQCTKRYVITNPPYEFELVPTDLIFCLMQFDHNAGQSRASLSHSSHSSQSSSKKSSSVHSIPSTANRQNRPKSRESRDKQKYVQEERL

[7] = molecular target: Calcium-activated potassium channel subunit alpha-1 (Homo sapiens) (UniProt Q12791); assay: Inhibition of Maxi-K (unknown origin) expressed in HEK293 cells assessed as efficacy at 30 uM by thallium flux assay relative to control; format: cell-based
[8] = Inhibition of wild-type human SLACK expressed in CHO cells by whole cell voltage clamp electrophysiology assay; format: cell-based; details: Cricetulus griseus
In short: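 Automated whole-cell patch clamp at room temperature. External (mM): NaCl 105, KCl 4, MgCl2 1, CaCl2 5, HEPES 10, NMDG-Cl 40, pH 7.4. Internal: NaCl 70, KF 70, KCl 10, EGTA 5, HEPES 5, pH 7.2. Concentrations 0.125–30 μM in half-log steps, ≥3 cells per series.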

[9] = system: CHO; assay: Inhibition of wild-type human SLACK expressed in CHO cells assessed as efficacy at 30 uM by whole cell voltage clamp electrophysiology assay; format: cell-based; details: Cricetulus griseus
[10] = Metabolic stability in mouse liver microsomes assessed as compound remaining measured after 10 min in presence of NADPH; format: ADME, Microsome
In short: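 Mouse liver microsomes (0.5 mg/mL) with compound (5 μM) preincubated 5 min at 37 °C in 100 mM potassium phosphate, pH 7.4. Reaction started with NADPH (1 mM) plus MgCl2 (3 mM). Samples at 0 and 10 min quenched in cold acetonitrile with internal standard; percent remaining by LC/MS/MS.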

[11] = Plasma protein binding in mouse assessed as unbound fraction by equilibrium dialysis method; format: ADME, cell-free
In short: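 Equilibrium dialysis, 12–14 K MWCO cellulose membrane: plasma spiked to 5 μM final versus 25 mM phosphate buffer pH 7.4, 6 h at 37 °C, shaking 200 rpm. Both sides matrix-matched, acetonitrile extraction with internal standard, LC/MS/MS quantitation. Triplicate.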

[12] = Activation of wild-type human SLACK expressed in HEK293 cells by thallium flux assay; format: cell-based
In short: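 Stable monoclonal HEK293 line with WT SLACK, dye-loaded 1 h at room temperature (Thallo-AM, probenecid, masking dye, Pluronic), pH 7.3 buffer. Compound added 120 s before Tl2SO4 stimulus (2.5 mM), kinetic fluorescence imaging 120 s. Concentrations 1.5 nM–30 μM, half-log steps, ≥3 replicate wells per series.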

[13] = system: HEK293; assay: Activation of wild-type human SLACK expressed in HEK293 cells assessed as efficacy at 30 uM by thallium flux assay relative to control; format: cell-based
[14] = Inhibition of wild-type human SLACK expressed in HEK293 cells by thallium flux assay; format: cell-based; in short: as §1
[15] = Efflux ratio of permeability in MDCK-MDR1 cells assessed as P-glycoprotein mediated efflux; format: ADME, cell-based, Canis lupus familiaris; details: dog
[16] = Apparent permeability in MDCK-MDR1 cells by bidirectional permeability assay; format: ADME, cell-based, Canis lupus familiaris; details: dog
[17] = molecular target: Voltage-gated inwardly rectifying potassium channel KCNH2 (Homo sapiens, UniProt Q12809); assay: Inhibition of human ERG expressed in HEK293 cells at 10 uM by thallium flux assay; format: toxicity, cell-based; details: hek293, 10 µM
Sequence of Voltage-gated inwardly rectifying potassium channel KCNH2 (Q12809 whole entry): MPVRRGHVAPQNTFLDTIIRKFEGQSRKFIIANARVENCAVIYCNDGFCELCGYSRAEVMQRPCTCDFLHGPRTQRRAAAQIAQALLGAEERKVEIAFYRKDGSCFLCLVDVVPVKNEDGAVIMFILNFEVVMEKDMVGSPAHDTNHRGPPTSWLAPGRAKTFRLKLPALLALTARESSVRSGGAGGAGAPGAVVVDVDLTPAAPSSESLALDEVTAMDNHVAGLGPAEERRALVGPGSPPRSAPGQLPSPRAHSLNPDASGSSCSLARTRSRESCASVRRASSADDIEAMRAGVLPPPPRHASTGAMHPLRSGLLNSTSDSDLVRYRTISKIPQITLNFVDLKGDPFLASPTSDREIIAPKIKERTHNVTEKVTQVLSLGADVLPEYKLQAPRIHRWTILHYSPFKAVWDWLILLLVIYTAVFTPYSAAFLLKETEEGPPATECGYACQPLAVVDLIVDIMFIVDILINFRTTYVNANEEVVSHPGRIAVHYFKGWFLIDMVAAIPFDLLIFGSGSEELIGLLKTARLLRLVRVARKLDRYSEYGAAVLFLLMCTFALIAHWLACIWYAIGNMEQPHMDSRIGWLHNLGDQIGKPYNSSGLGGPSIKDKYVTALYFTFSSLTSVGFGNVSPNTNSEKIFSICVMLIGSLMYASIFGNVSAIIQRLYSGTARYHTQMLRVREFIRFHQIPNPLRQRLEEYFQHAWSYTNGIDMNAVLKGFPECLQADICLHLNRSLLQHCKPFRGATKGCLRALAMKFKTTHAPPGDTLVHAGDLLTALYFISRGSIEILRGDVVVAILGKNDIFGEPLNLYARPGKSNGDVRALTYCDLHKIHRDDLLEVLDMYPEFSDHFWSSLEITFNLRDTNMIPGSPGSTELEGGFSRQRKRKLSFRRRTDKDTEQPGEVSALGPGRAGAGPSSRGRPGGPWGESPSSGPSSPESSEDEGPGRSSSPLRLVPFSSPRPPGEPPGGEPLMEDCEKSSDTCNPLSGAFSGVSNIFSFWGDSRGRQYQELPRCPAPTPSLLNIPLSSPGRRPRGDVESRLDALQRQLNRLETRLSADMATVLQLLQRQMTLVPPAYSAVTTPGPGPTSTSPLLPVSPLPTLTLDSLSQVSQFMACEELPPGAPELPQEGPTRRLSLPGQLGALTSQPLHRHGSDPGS

Structure (SMILES) | Efficacy [1] | IC50 [2] | Efficacy [3] | IC50 [4] | Efficacy [5] | inhibition [6] | Efficacy [7] | IC50 [8] | Efficacy [9] | Activity [10] | Fu [11] | also measured
O=S(=O)(c1cccc2c1OCCC2)N1CC(c2nc(-c3ccc(F)cc3)no2)C1 | 93% | 2.6 µM | 104% | > 10 µM | 55% | inactive | inactive | 1.63 µM | 100% | 19% | < 0.01 | 
COc1ccc(S(=O)(=O)N2CC(c3nc(-c4ccsc4)no3)C2)cc1 |  |  |  |  |  |  |  |  |  |  |  | EC50 [12]: 3.2 µM; Efficacy ([13]; filed as activator): 51%
CCOc1ccccc1S(=O)(=O)N1CC(c2nc(-c3ccc(F)cc3)no2)C1 | 105% | 1 µM | 110% | 2.3 µM | 50% | inactive | inactive | 1 µM | 101% | 58% | 0.012 | IC50 [14]: 3.2 µM; Efficacy ([1]; tested as the 2H-labelled form): 100%; Efficacy ([3]; tested as the 2H-labelled form): 83%; Efficacy ([5]; tested as the 2H-labelled form): 55%; inhibition ([6]; tested as the 2H-labelled form): inactive; Efficacy ([7]; tested as the 2H-labelled form): inactive; Efficacy ([9]; tested as the 2H-labelled form): 101%
Cc1ccccc1S(=O)(=O)N1CC(c2nc(-c3ccsc3)no2)C1 |  |  |  |  |  |  |  |  |  |  |  | EC50 [12]: 6.1 µM; Efficacy ([13]; filed as activator): 44%
CCOc1ccccc1S(=O)(=O)N1CC(c2nc(-c3ccsc3)no2)C1 | 102% | 0.82 µM | 72% | > 10 µM | 55% | inactive | inactive | 0.64 µM | 100% | < 10% | 0.022 | Ratio [15]: 0.65; Papp [16]: 31.1 10^-6 cm/s
CCOc1ccccc1S(=O)(=O)N1CCC(c2nc(-c3ccc(F)cc3)no2)CC1 | 105% | 4.3 µM | 129% | > 10 µM | 35% | inactive | inactive | 1.76 µM | 100% | 21% | < 0.01 | 
COc1ccccc1S(=O)(=O)N1CC(c2nc(-c3ccsc3)no2)C1 |  |  |  |  |  |  |  |  |  |  |  | EC50 [12]: 8.1 µM; Efficacy [13]: 29%
CC(C)Oc1ccccc1S(=O)(=O)N1CC(c2nc(-c3ccsc3)no2)C1 | 103% | 1.1 µM | 109% | > 10 µM | 47% | inactive | inactive | 1.09 µM | 101% | < 10% | < 0.01 | 
O=S(=O)(c1cccc2cccnc12)N1CC(c2nc(-c3ccc(F)cc3)no2)C1 | 98% | 1.5 µM | 112% | 5.9 µM | 56% | inactive | inactive | 1.58 µM | 100% | 71% | 0.014 | 
CCOc1ccccc1S(=O)(=O)N1CC(c2nc(-c3ccc(F)cc3Cl)no2)C1 | 95% | 2 µM | 95% | > 10 µM | 44% | inactive | inactive | 0.43 µM | 100% | 59% | 0.014 | IC50 [14]: 2.1 µM
Cc1ccc2cccc(S(=O)(=O)N3CC(c4nc(-c5ccc(F)cc5)no4)C3)c2n1 | 99% | 0.67 µM | 72% | > 10 µM | 76% | inactive | inactive | 0.32 µM | 100% | 26% | < 0.01 | inhibition (INH) [17]: Not Active
CCOc1ccccc1S(=O)(=O)N1CC(c2nc(-c3ccc(OC)cc3)no2)C1 |  |  |  |  |  |  |  |  |  |  |  | EC50 [12]: 7.1 µM; Efficacy [13]: 21%
CCOc1ccccc1S(=O)(=O)N1CC(c2nc(-c3ccc(F)s3)no2)C1 | 105% | 0.97 µM | 103% | > 10 µM | 65% | inactive | inactive | 0.7 µM | 100% | < 10% | 0.024 | 
O=S(=O)(c1ccccc1OCC(F)(F)F)N1CC(c2nc(-c3ccc(F)cc3)no2)C1 | 91% | 2.5 µM | 72% | > 10 µM | 27% | inactive | inactive | 1.76 µM | 100% | 57% | 0.012 | 
[2H]C([2H])([2H])C([2H])([2H])Oc1ccccc1S(=O)(=O)N1CC(c2nc(-c3ccc(F)cc3)no2)C1 |  | 2.3 µM |  | > 10 µM |  |  |  | 1.04 µM |  | 63% | 0.012 | IC50 [14]: 5.4 µM
